# In the library only some 2.2% were active in any assay of this set; here they are far more common.
# PfM18AAP inh: blocks P. falciparum M18 aspartyl aminopeptidase; inhibition, % at 7.35 µM; 290,000 tested, 1.2% active; recombinant PfM18AAP, H-Glu-NHMec fluorogenic cleavage; AID 1822;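 active = inhibition above the campaign mean inhibition over all tested compounds plus 3 SD, cut at about 28% in these data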;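 also: 0% = plate median of test compound wells and 100% = 2 mM ZnCl2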
# HKDC1 inhibitor: blocks human hexokinase HKDC1 activity. recombinant HKDC1, G6PDH/diaphorase resazurin coupled fluorescence. inhibition, % at 20 µM. 340,000 tested, 0.16% active;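 active = inhibition above about 35% when tested at 20 µM, limit read from the data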;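 also: plate controls were DMSO wells with enzyme for no effect and DMSO wells lacking enzyme for full effect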
#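 System: Recombinant HKDC1 hexokinase | Amount: HKDC1 at 5 µg/mL | Reagent: Glucose with 1 mM ATP | Doses: Single 20 µM dose | Incubation: Reaction time 90 min, room temperature, protected from light | Signal: Coupled resazurin fluorescence, excitation 525 nm, emission 613 nm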
# PfG6PD inh: PfG6PD (Plasmodium falciparum) enzyme inhibition; 350,000 tested, 0.78% active; PfGluPho enzyme, NADPH resazurin-diaphorase fluorescence; inhibition, % at 20 µM;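 active = inhibition reaching at least a set limit at 20 µM in the primary screen, cut at about 59% in these data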;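 also: 0% = DMSO wells with substrate and 100% = DMSO wells lacking glucose-6-phosphate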
# Neddyl block: cullin neddylation inhibition. TR-FRET cullin neddylation, biochemical. inhibition, % at 25 µM. 360,000 tested, 0.58% active. P61081+Q13564; in the data active = inhibition above about 36%
# Target sequence (P61081 whole entry, looked up): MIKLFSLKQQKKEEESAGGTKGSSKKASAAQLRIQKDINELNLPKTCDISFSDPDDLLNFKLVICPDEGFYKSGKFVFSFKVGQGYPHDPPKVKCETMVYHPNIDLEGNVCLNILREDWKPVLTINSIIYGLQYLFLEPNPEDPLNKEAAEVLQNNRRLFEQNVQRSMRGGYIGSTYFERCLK
# Target sequence (Q13564 whole entry, looked up): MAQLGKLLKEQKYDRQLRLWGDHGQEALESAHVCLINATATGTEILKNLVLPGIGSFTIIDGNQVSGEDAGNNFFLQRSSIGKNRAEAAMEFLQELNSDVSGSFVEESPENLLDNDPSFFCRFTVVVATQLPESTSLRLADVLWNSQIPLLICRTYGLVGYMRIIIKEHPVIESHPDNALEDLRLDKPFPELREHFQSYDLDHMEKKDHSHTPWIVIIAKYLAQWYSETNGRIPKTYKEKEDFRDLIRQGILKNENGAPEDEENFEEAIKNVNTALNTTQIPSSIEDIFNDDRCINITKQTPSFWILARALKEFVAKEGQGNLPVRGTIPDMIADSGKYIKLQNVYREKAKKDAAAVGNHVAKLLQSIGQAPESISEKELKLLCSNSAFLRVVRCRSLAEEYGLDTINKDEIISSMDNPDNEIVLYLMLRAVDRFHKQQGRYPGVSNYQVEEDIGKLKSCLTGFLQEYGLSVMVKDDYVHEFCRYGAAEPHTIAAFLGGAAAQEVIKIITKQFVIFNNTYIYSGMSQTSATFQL
# PfG6PD confirm: PfG6PD inhibition, single-dose confirmed; shares compounds with PfG6PD inh; recombinant PfGluPho, NADPH-diaphorase-resazurin fluorescence; inhibition, % at 20 µM; 2,400 tested, 34% active; AID 504753;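 active = inhibition of at least 50% at 20 µM in any single replicate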;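 also: 0% = DMSO with substrate and 100% = DMSO lacking glucose-6-phosphate substrate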
# Diaph ctr 10uM: diaphorase inhibition or oxidation at 10 uM NADPH. 820 tested, 39% active. shares compounds with PfG6PD inh. inhibition, % at 20 µM. diaphorase-coupled resazurin reduction, fluorescence, NADPH 10 uM;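 active = average inhibition reaching 50% or more with the compound at 20 µM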;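 also: resorufin red fluorescence formed as diaphorase reduces resazurin using NADPH; 0% = DMSO with enzyme and 100% = DMSO without enzyme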
# Diaphorase 30uM: diaphorase inhibition or oxidation at 30 uM NADPH. AID 504863. 820 tested, 29% active. shares compounds with PfG6PD inh. inhibition, % at 20 µM. Diaphorase/resazurin coupled assay, resorufin fluorescence;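 active = inhibition averaging 50% or more, tested at 20 µM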;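 also: 0% = DMSO with enzyme and 100% = DMSO wells lacking diaphorase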
# * = called active by the depositor; . = no result shown.
SMILES,PfM18AAP inh,HKDC1 inhibitor,PfG6PD inh,Neddyl block,PfG6PD confirm,others
c1cc(CNc2ccc3c(c2)OCO3)ccn1,5.6,22.5,61.2*,11.3,53.2*,Diaph ctr 10uM=15.0;Diaphorase 30uM=11.4
Cc1ccc(-c2c(C(=O)N/N=C/c3ccsc3)nnn2-c2nonc2N)cc1,1.4,0.6,82.2*,-6.5,54.1*,Diaph ctr 10uM=46.0;Diaphorase 30uM=47.1
COc1ccc(NC(C)C(=O)N/N=C/c2cc(Br)ccc2OC)cc1 (stereo not given),1.2,-1.4,85.8*,-16.1,62.4*,Diaph ctr 10uM=47.1;Diaphorase 30uM=40.7
Cc1cc([N+](=O)[O-])nn1CCCC(=O)Nc1sc2c(c1C(N)=O)CCCC2,9.1,-13.6,67.0*,-12.5,31.7,
CCSc1nnc(NC(=O)CCNS(=O)(=O)c2ccccc2F)s1,3.2,-3.7,10.4,4.0,.,
C=C(CN(C)C)C(=O)c1cc(C)ccc1C,.,5.9,79.2*,1.2,47.2,
COc1ccccc1/C=N/NC(=O)CSc1ccc2ccccc2n1,-2.2,3.1,119.2*,-10.5,84.9*,Diaph ctr 10uM=97.3*;Diaphorase 30uM=85.8*
c1ccc(-c2ccc(C3=Nn4c(Cn5nnc6ccccc65)nnc4SC3)cc2)cc1,13.2,-7.9,71.9*,-19.4,12.7,
COC(=O)C1CCCCN1C(=O)c1cc(COc2cccc3cccnc23)on1 (stereo not given),-8.0,0.1,-2.3,32.5,.,
Cc1onc(-c2ccccc2)c1C(=O)NC(C)CCc1ccccc1 (stereo not given),-1.7,-4.8,12.4,0.9,.,
O=C(N/N=C/c1cccc(OC2CSC2)c1)c1ccccc1O,1.4,-4.9,-21.5,34.2,.,
COc1ccc(CNC(=O)C[C@H]2C(=O)N(CCc3ccccc3)C[C@@H]2Cc2ccccc2)cc1,4.5,-2.6,9.3,-20.1,.,
O=C(O)c1ccc(N2C(=O)c3ccccc3C2=O)cc1[N+](=O)[O-],.,.,-10.8,-14.9,.,
CC(C)(C)NC(=O)c1cc(C(C)(C)C)c(O)c(C(C)(C)C)c1,5.7,0.9,8.3,-7.5,.,
CC(NC(=O)CN1CCN(CC(=O)Nc2ccccc2Cl)CC1)c1ccc(Br)cc1 (stereo not given),.,0.6,10.7,7.2,.,
N#CCC(=O)Nc1ccc(C(=O)OCC(=O)NC(=O)NCc2ccco2)cc1,.,-5.7,0.6,5.3,.,
NC(=S)N1N=C(c2ccccc2)CC1=O,.,1.0,-0.1,0.6,.,
COc1ccc(NCC(=O)N/N=C/C2CCCCC2)cc1,3.9,15.9,69.3*,1.6,13.2,
Cc1cccc(NS(=O)(=O)c2cccc(C(=O)NCC(c3ccc(F)cc3)N3CCOCC3)c2)c1 (stereo not given),.,-3.4,-9.3,-28.1,.,
COC(=O)CN1C(=O)[C@H]2[C@@H](/C=C/c3ccccc3)N3C(=O)CN(Cc4ccccc4)C(=O)[C@@]3(C)[C@H]2C1=O,-6.5,-3.4,2.1,2.1,.,
Nc1cccc(-c2nc3ccc(C(=O)c4ccccc4)cc3[nH]2)c1,-2.2,1.7,62.1*,1.8,13.5,
Cc1ccc(-c2ccc(/C=N/NC(N)=S)o2)cc1,-3.4,-5.7,61.6*,3.7,16.0,
COc1ccc(/C=N/Nc2ccc([N+](=O)[O-])cc2)cc1Cn1cc([N+](=O)[O-])cn1,11.3,-6.5,4.3,-21.1,.,
COC(=O)N/N=C/c1cn(Cc2ccc(F)cc2)c2ccccc12,3.3,2.2,-6.0,-7.5,.,
Cc1ccc(Nc2c(O)nc[nH]c2=O)cc1,.,-4.2,9.9,-0.7,.,
SMILES,PfM18AAP inh,HKDC1 inhibitor,PfG6PD inh,Neddyl block,PfG6PD confirm,others
Cc1ccccc1OCc1nc2ccc(S(=O)(=O)N3CCOCC3)cc2[nH]1,-18.6,-15.6,63.8*,1.8,28.3,
CCCNC(=O)c1ccccc1NC(=O)c1cccc(-n2cnnn2)c1,.,-2.9,-2.0,20.4,.,
COc1ccc(OC)c(/C=N/NC(=O)CNC(=O)c2cccc3ccccc23)c1,2.0,-0.6,98.7*,.,73.9*,Diaph ctr 10uM=63.4*;Diaphorase 30uM=61.7*
O=c1c2cc([N+](=O)[O-])ccc2sn1-c1ccccc1,.,.,121.2*,-37.2,105.3*,Diaph ctr 10uM=12.0;Diaphorase 30uM=17.2
COc1ccccc1/C=N/NC(=O)CC(=O)NCc1ccccc1,2.0,-3.7,104.9*,-3.4,86.4*,Diaph ctr 10uM=92.5*;Diaphorase 30uM=81.8*
COc1ccc(-c2c3c([nH]c(=S)c2C#N)CCC3)cc1,15.6,3.5,63.9*,-162.0,41.8,
CCOC(=O)c1cn2nc(Oc3ccccc3)ccc2n1,0.8,1.5,-5.5,16.3,.,
CCc1ccc(CNc2ccc(O)cc2)cc1,25.8,23.7,84.9*,-51.1,42.6,
CCNC(=O)c1c(NC(=O)c2cc(-c3cc(C)cc(C)c3O)n[nH]2)sc2c1CCCC2,.,-5.5,1.1,.,.,
CC(=O)Nc1cc(C(C)(C)C)c(O)c(C(C)(C)C)c1,30.6*,-2.4,81.2*,-4.0,-8.4,
CC(OC(=O)Cc1ccc(Br)cc1)C(=O)NC1CCCCC1C (stereo not given),-4.0,-2.2,3.1,4.3,.,
